Experimental data taken from ChEMBL document CHEMBL1130014, “Mixed bis(thiosemicarbazone) ligands for the preparation of copper radiopharmaceuticals: synthesis and evaluation of tetradentate ligands containing two dissimilar thiosemicarbazone functions” (J Med Chem, 1997).

What was measured:
Rattus norvegicus [1] = species on record: Rattus norvegicus; experiment: […] uptake of compound was determined in rat heart at 5 min following femoral injection of radiotracer; type: functional, Myocardium
How it was run: (§1)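 Sprague–Dawley rats under ether anesthesia received the ⁶⁷Cu complex (~2 µCi in 0.2 mL) into the femoral vein. Dosing solution was saline with ca. 5% ethanol and ≤0.5% DMSO, filtered at 0.2 µm, with radiochemical purity by silica TLC (ethanol). Organ radioactivity is expressed as % injected dose per organ. Mean ± SD, three rats per time point.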

Rattus norvegicus [2] = species on record: Rattus norvegicus; experiment: […] uptake of compound was determined in rat brain at 5 min following femoral injection of radiotracer; type: functional; how it was run: as §1
Rattus norvegicus [3] = species on record: Rattus norvegicus; experiment: […] uptake of compound was determined in rat heart at 120 min following femoral injection of radiotracer; type: functional, Myocardium; how it was run: as §1
Rattus norvegicus [4] = species on record: Rattus norvegicus; experiment: […] uptake of compound was determined in rat brain at 120 min following femoral injection of radiotracer; type: functional; how it was run: as §1
Rattus norvegicus [5] = species on record: Rattus norvegicus; experiment: […] uptake of compound was determined in rat brain at 1 min following femoral injection of radiotracer; type: functional; how it was run: as §1
Rattus norvegicus [6] = species on record: Rattus norvegicus; experiment: […] uptake of compound was determined in rat heart at 1 min following femoral injection of radiotracer; type: functional, Myocardium; how it was run: as §1
[7] = biological target: Serum albumin (Canis lupus familiaris) (UniProt P49822); experiment: Binding of compound in order to assess the amount of free (non-albumin-associated) radiotracer present in solutions of dog serum albumin (35 mg/mL saline)
Serum albumin (Canis lupus familiaris), sequence (P49822 whole entry, looked up): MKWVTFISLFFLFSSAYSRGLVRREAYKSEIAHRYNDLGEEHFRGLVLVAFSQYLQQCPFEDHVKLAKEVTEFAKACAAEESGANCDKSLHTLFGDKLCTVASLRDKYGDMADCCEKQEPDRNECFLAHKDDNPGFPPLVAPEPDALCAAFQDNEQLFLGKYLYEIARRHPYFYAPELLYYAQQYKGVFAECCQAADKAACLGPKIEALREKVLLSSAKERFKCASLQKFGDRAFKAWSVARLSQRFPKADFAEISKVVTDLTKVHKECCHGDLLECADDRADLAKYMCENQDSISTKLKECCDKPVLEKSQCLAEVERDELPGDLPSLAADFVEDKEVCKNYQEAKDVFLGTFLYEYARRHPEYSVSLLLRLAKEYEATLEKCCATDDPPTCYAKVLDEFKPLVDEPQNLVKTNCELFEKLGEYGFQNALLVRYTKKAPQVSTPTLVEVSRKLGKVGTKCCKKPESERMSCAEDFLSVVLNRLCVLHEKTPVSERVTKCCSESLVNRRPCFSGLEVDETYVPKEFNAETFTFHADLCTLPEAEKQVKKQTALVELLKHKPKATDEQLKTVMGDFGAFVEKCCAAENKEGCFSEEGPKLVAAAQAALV

Albumin = Albumin (Homo sapiens, UniProt P02768); experiment: Binding of compound in order to assess the amount of free (non-albumin-associated) radiotracer present in solutions of human serum albumin (35 mg/mL saline)
Albumin, sequence (P02768 whole entry): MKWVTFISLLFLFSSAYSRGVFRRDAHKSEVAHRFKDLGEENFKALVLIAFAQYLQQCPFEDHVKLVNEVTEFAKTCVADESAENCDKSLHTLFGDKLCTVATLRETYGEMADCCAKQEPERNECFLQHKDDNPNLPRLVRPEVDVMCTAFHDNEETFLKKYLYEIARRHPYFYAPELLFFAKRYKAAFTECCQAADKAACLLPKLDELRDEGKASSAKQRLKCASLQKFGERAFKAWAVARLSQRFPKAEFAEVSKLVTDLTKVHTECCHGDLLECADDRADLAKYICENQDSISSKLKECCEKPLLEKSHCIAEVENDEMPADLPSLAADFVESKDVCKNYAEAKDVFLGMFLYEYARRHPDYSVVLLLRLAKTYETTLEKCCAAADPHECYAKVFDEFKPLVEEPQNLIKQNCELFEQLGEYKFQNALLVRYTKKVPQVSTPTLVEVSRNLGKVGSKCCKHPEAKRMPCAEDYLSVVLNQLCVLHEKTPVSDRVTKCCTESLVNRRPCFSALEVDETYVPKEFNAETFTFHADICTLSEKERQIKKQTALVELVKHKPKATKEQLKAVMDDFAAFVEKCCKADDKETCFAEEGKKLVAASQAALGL
How it was run: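 ⁶⁷Cu complex (1–2 µL per 1 mL) mixed into freshly prepared albumin in normal saline. Within 2 min, loaded into 30,000 Da NMWL centrifugal ultrafilters and spun at once at 1000g, 20 min, 20 °C, 45° fixed-angle rotor. Filtrate and unfiltered solution γ-counted. Free % is the protein filtrate/unfiltered ratio divided by the same ratio in protein-free saline, ×100. Mean ± SD of 6–12 measurements.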

| Free complex [7] | Free complex (Albumin) | Compound | Dose (Rattus norvegicus [1]) | Dose (Rattus norvegicus [2]) | Dose (Rattus norvegicus [3]) | Dose (Rattus norvegicus [4]) | Dose (Rattus norvegicus [5]) | Dose (Rattus norvegicus [6]) |
| --- | --- | --- | --- | --- | --- | --- | --- | --- |
|  |  | C/N=C(\S)N/N=C/C(C)=N/N=C(/N)S | 2.44% | 1.37% | 2.03% | 1.1% | 1.4% | 2.73% |
|  |  | C/N=C(\S)N/N=C(C)/C=N/N=C(/N)S | 2.86% | 1.81% | 2.59% | 1.67% | 1.72% | 2.84% |
|  |  | C/N=C(\S)N/N=C/C(C)=N/N/C(S)=N/C | 3.4% | 3% | 3.3% | 3.2% | 3% | 2.7% |
|  |  | CC(/C=N/N=C(\S)N(C)C)=N\N=C(/S)N(C)C | 0.43% | 2.2% |  |  | 3.1% | 0.97% |
|  |  | C/N=C(\S)N/N=C(C)/C=N/N=C(\S)N(C)C | 1.27% | 1.8% | 0.89% | 1.63% | 2.76% | 1.43% |
|  |  | CC(/C=N/N=C(\S)N(C)C)=N\N=C(\N)S | 1.23% | 1.97% | 1.05% | 1.98% | 2.79% | 1.59% |
|  |  | CC(/C=N/N=C(/N)S)=N\N=C(\N)S [PYRUVALDEHYDE BIS(THIOSEMICARBAZONE)(PTS)] | 2.3% | 0.29% |  |  | 0.46% | 2.8% |
| 25.7% | 5.4% | Copper complex of Propane-1,2-diylidene-N-amino-methylaminomethanethione-N-amino-dimethylaminomethanethione |  |  |  |  |  |  |
| 57.6% | 17.2% | Copper complex of Propane-1,2-diylidene-N-thiourea-N-amino-dimethylaminomethanethione |  |  |  |  |  |  |
| 57.4% | 10.4% | Copper complex of Propane-1,2-diylidene-N-thiourea-N-amino-methylaminomethanethione [listing 1 of 2 here] |  |  |  |  |  |  |
| 46.5% | 8.6% | Copper complex of Propane-1,2-diylidene-N-thiourea-N-amino-methylaminomethanethione [listing 2 of 2 here] |  |  |  |  |  |  |
| 30.3% | 37% | Propyl glyoxal bis(thiosemicarbazone)(67Cu-n-PrTS) |  |  |  |  |  |  |
